Measured values taken from ChEMBL document CHEMBL3272259, “Nitroimidazoles with antibacterial activity against Neisseria gonorrhoeae” (1977).
Converted amounts (≈) assume the structure as drawn. The source made the active and inactive calls. The calls are words filed in the database; no cut-off is given here.

Assays:
Clostridium perfringens = assay: Antibacterial activity against Clostridium perfringens ATCC 13124 after 24 hrs by ten-fold serial dilution method; type: functional; details: ATCC 13124, 24 h
Method in brief: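 Grown in Fluid Thioglycollate Broth and incubated 24 h at 37 °C. Growth was checked by eye after incubation. MIC was taken as the lowest concentration, in μg/mL, that prevented visible growth.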

Bacteroides fragilis = assay: Antibacterial activity against Bacteroides fragilis ATCC 23745 after 24 hrs by ten-fold serial dilution method; type: functional; details: ATCC 23745, 24 h
Method in brief: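 Grown in Fluid Thioglycollate Broth and incubated 24 h at 37 °C. Growth was read by eye, and the MIC (µg/mL) is the lowest concentration that prevented visible growth.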

Neisseria gonorrhoeae = assay: Antibacterial activity against Neisseria gonorrhoeae ATCC 19424 after 48 hrs by ten-fold serial dilution method; type: functional; details: ATCC 19424, 48 h
Method in brief: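 Tested on chocolate agar made from GC agar base with hemoglobin and Supplement C, incubated 48 h at 37 °C. Plates were checked visually, and the MIC (µg/mL) is the lowest concentration with no visible growth.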

Trichomonas vaginalis = assay: Antibacterial activity against Trichomonas vaginalis ATCC 30001 after 48 hrs by ten-fold serial dilution method; type: functional; details: ATCC 30001, 48 h
Method in brief: (§1)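 Trichomonads were cultured in Diamond medium with 5% serum and incubated 48 h at 37 °C. Cultures were examined microscopically for motile cells, and the MIC (µg/mL) is the lowest concentration giving no motile organisms.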

Tritrichomonas foetus = assay: Antibacterial activity against Tritrichomonas foetus 1002-96-27 after 48 hrs by ten-fold serial dilution method; type: functional; details: 1002-96-27, 48 h; method in brief: as §1
Pentatrichomonas hominis = assay: Antibacterial activity against Pentatrichomonas hominis ATCC 30000 after 48 hrs by ten-fold serial dilution method; type: functional; details: ATCC 30000, 48 h; method in brief: as §1
Candida albicans = assay: Antifungal activity against Candida albicans; type: functional, organism-based

Row | Compound | MIC (Clostridium perfringens) | MIC (Bacteroides fragilis) | MIC (Neisseria gonorrhoeae) | MIC (Trichomonas vaginalis) | MIC (Tritrichomonas foetus) | MIC (Pentatrichomonas hominis) | Activity (Candida albicans)
1 | Cn1c([N+](=O)[O-])cnc1[S+]([O-])CCC(=O)O (centres undefined) | 100 µg/mL (≈ 404 µM) | 10 µg/mL (≈ 40.4 µM) | > 100 µg/mL | 10 µg/mL (≈ 40.4 µM) | 10 µg/mL (≈ 40.4 µM) | 10 µg/mL (≈ 40.4 µM) | inactive
2 | Cn1c([N+](=O)[O-])cnc1SCCCCCC(=O)O | 10 µg/mL (≈ 36.6 µM) | 100 µg/mL (≈ 366 µM) | 0.1 µg/mL (≈ 0.366 µM) | 1 µg/mL (≈ 3.66 µM) | 1 µg/mL (≈ 3.66 µM) | 1 µg/mL (≈ 3.66 µM) | inactive
3 | Cn1c([N+](=O)[O-])cnc1SCCOc1ccc(C(=O)O)cc1 | 10 µg/mL (≈ 30.9 µM) | 10 µg/mL (≈ 30.9 µM) | 1 µg/mL (≈ 3.09 µM) | 1 µg/mL (≈ 3.09 µM) | 1 µg/mL (≈ 3.09 µM) | 1 µg/mL (≈ 3.09 µM) | –
4 | Cn1c([N+](=O)[O-])cnc1S(=O)(=O)CCCCCCCOc1ccccc1[N+](=O)[O-] | > 100 µg/mL | > 100 µg/mL | > 100 µg/mL | > 100 µg/mL | > 100 µg/mL | > 100 µg/mL | inactive
5 | Cn1c([N+](=O)[O-])cnc1SCCCCCCCOc1ccccc1[N+](=O)[O-] | > 100 µg/mL | > 100 µg/mL | > 100 µg/mL | 100 µg/mL (≈ 254 µM) | 100 µg/mL (≈ 254 µM) | 100 µg/mL (≈ 254 µM) | inactive
6 | Cn1cc([N+](=O)[O-])nc1SCCCCCCC(=O)O | > 100 µg/mL | > 100 µg/mL | > 100 µg/mL | 100 µg/mL (≈ 348 µM) | 100 µg/mL (≈ 348 µM) | 100 µg/mL (≈ 348 µM) | inactive
7 | Cn1c([N+](=O)[O-])cnc1SCCCCCCCCCC(=O)O | 10 µg/mL (≈ 30.4 µM) | 10 µg/mL (≈ 30.4 µM) | 0.1 µg/mL (≈ 0.304 µM) | 10 µg/mL (≈ 30.4 µM) | 1 µg/mL (≈ 3.04 µM) | 1 µg/mL (≈ 3.04 µM) | inactive
8 | Cn1c([N+](=O)[O-])cnc1[S+]([O-])CCOc1ccc(C(=O)O)cc1 (centres undefined) | 100 µg/mL (≈ 295 µM) | 100 µg/mL (≈ 295 µM) | 100 µg/mL (≈ 295 µM) | 100 µg/mL (≈ 295 µM) | 100 µg/mL (≈ 295 µM) | 100 µg/mL (≈ 295 µM) | inactive
9 | COC(=O)CCCCCCCCCCSc1ncc([N+](=O)[O-])n1C | > 100 µg/mL | > 100 µg/mL | > 100 µg/mL | > 100 µg/mL | > 100 µg/mL | > 100 µg/mL | inactive
10 | Cn1ccnc1SCCCCC(=O)O | > 100 µg/mL | > 100 µg/mL | > 100 µg/mL | > 100 µg/mL | > 100 µg/mL | > 100 µg/mL | inactive
11 | CCOC(=O)c1ccc(OCCCCCCCCCCSc2ncc([N+](=O)[O-])n2C)c([N+](=O)[O-])c1 | > 100 µg/mL | 10 µg/mL (≈ 19.7 µM) | > 100 µg/mL | 10 µg/mL (≈ 19.7 µM) | 10 µg/mL (≈ 19.7 µM) | 10 µg/mL (≈ 19.7 µM) | inactive
12 | COC(=O)CCCCCCCCCCS(=O)(=O)c1ncc([N+](=O)[O-])n1C | > 100 µg/mL | > 100 µg/mL | > 100 µg/mL | > 100 µg/mL | > 100 µg/mL | > 100 µg/mL | inactive
13 | Br.Cn1ccnc1SCCCCCCCCCCC(=O)O | > 100 µg/mL | > 100 µg/mL | > 100 µg/mL | > 100 µg/mL | > 100 µg/mL | > 100 µg/mL | inactive
14 | Cn1c([N+](=O)[O-])cnc1SCCOc1ccc(C(=O)[O-])cc1.[Na+] | 10 µg/mL | 1 µg/mL | 1 µg/mL | 1 µg/mL | 10 µg/mL | 1 µg/mL | –
15 | Br.Cn1ccnc1SCCOc1ccc(C#N)cc1 | > 100 µg/mL | > 100 µg/mL | > 100 µg/mL | > 100 µg/mL | > 100 µg/mL | > 100 µg/mL | –
16 | Cn1c([N+](=O)[O-])cnc1SCCCCC(=O)O | – | 1 µg/mL (≈ 3.86 µM) | 1 µg/mL (≈ 3.86 µM) | 1 µg/mL (≈ 3.86 µM) | 1 µg/mL (≈ 3.86 µM) | 1 µg/mL (≈ 3.86 µM) | inactive
17 | Cn1c([N+](=O)[O-])cnc1SCCOc1ccc(C#N)cc1 | 100 µg/mL (≈ 329 µM) | – | 100 µg/mL (≈ 329 µM) | 1 µg/mL (≈ 3.29 µM) | 1 µg/mL (≈ 3.29 µM) | 1 µg/mL (≈ 3.29 µM) | inactive
